In general, AUC(0-t) refers to the area under the concentration-time curve up to a stated or last time point. For orientation: Cmax means the maximum level reached in the sampled fluid or tissue. One may read the Tmax as the time from dosing to the highest level. For orientation: half-life means the time needed for the level to fall by half in the phase considered. As usually defined, the pEC50 is −log10 of the EC50, conventionally taken in molar units. In general, solubility refers to the concentration that dissolves in the medium under given conditions. Low values mean a poorly soluble substance, high ones a readily soluble substance.

These results are taken from paper PMC9095748 (The Journal of Biological Chemistry, 2022).

pEC50: −log10 of the molar value. In brackets after ≈: the same amount, converted by molar mass. Several values for one entry are separate records, joined by “and”; a condition that tells them apart may be missing. Equal entries are not always repeated.

Data set [1] deals with T1, hGLP1R (Homo sapiens, UniProt P43220). As to the kind of experiment: GLP1R internalization in hGLP1R-GFP transfected HepG2 cells. Particulars: for GLP1R internalization: 50 μM, 1 h, hGLP1R-GFP transfected HepG2 cells. It is filed as cell-based. The method in brief:
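HepG2 cells lipofected with hGLP1R-spark-GFP, then treated 1 h with test compound (50 µM), Ex-4 (20 nM, positive control) or DMSO. For antagonism, Ex-9 (300 nM) added 15 min before. Washed in PBS and formalin-fixed. Surface labelled with sulfo-NHS-biotin (1 mg/ml, 30 min, 4 °C), washed in 100 mM glycine, PFA-fixed, blocked in 1% BSA and stained with Texas-Red-avidin (5 µg/ml, 30 min). Internalization read by confocal microscopy.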

In the next data set the test system is INS-1 cells. The data set is described as follows: Insulin secretion assay in INS-1 cells. The class given is cell-based, rat. The conditions noted are these: high glucose 16.7 mM, 1.5 h. The method in brief:
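INS-1 cells seeded, then held 16 h in 5 mM glucose medium and 1.5 h in 2.5 mM glucose. Treated 1.5 h with test compound or DMSO vehicle at 16.7 mM glucose. Supernatant insulin measured by rat insulin ELISA and normalized to total protein. n = 3/group.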

A further data set relates to TXNIP. The data set is described as follows: TXNIP protein expression, Western blot in INS-1 cells. The class given is cell-based, rat. The conditions noted are these: PK2 30 min. The method in brief:
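INS-1 cells treated with test compound or DMSO vehicle for 30 min. Lysed in RIPA buffer with protease and phosphatase inhibitors, protein measured by BCA, and reduced at 95 °C for 5 min. Run on 4-10% SDS-PAGE and blotted to PVDF. Blocked in 5% BSA or milk, then probed with anti-TXNIP and HRP-conjugated secondary in TBST with 5% BSA.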

In data set [2] the test system is STZ-induced diabetic mouse model. The data set is described as follows: STZ-induced diabetic mouse model. The class given is in vivo, BALB/c mice. The method in brief: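 Male BALB/c mice, 6-7 weeks old, acclimated 1 week, on chow. STZ 65 mg/kg in citrate buffer pH 4.0 given IP for 5 days after overnight fast. Test compound 25 mg/kg oral in CMC for 18 days, starting 3 days before or 1 day after STZ. Controls received 0.25% CMC with or without STZ. Tail-vein glucose taken on alternate days, body weight on random days. Pancreas sections stained for insulin/Ki67 and insulin/TUNEL; n ≥ 5/group.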

Data set [3] in a line: Tissue distribution after oral administration in mice. It is filed as in vivo, BALB/c mice. Particulars: 2 h after oral administration. The method in brief:
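Male BALB/c mice dosed orally at 25 mg/kg. Organs (pancreas, heart, brain, lung, spleen, kidney, liver) collected 2 h after dosing and homogenized. Extracted with acetonitrile:methanol (1:1) and run on reverse-phase C18 HPLC with 0.1% TFA water/acetonitrile (40:60) and fluorescence detection (ex 350 nm, em 497 nm). Quantified against a standard curve.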

Data set [4] is described as follows: Pharmacokinetics after single oral dose in BALB/c mice. The class given is in vivo. The method in brief:
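Male BALB/c mice (5-6 weeks, 25 ± 2 g) given a single oral dose of 25 mg/kg and killed at 5 min to 24 h. Plasma extracted with acetonitrile:methanol (1:1) and run on reverse-phase C18 HPLC at 28 °C. Mobile phase 0.1% TFA water/acetonitrile (40:60) at 1 ml/min, fluorescence detection (ex 350 nm, em 497 nm). Quantified from peak-area standard curve; PK parameters by standard methods.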

The next data set has as its system TXNIP promoter. The data set is described as follows: TXNIP promoter-luciferase activity assay in INS-1 cells. Particulars: PK2 50 μM, 45 min, INS-1 cells transfected with TXNIP promoter-luciferase construct. The class given is cell-based, rat.
Data set [5] deals with CREB phosphorylation at Ser133. As to the kind of experiment: CREB phosphorylation, Western blot in HepG2 cells. The conditions noted are these: PK2 50 μM, 1 hr, serum-starved HepG2 cells, vs DMSO. It is filed as cell-based, human. Background: In western blotting, separated proteins are transferred to a membrane and probed.
Data set [6] addresses T1, hGLP1R. As to the kind of experiment: cAMP Glo assay in hGLP1R-transfected 293A cells. The class given is cell-based. The gist of the method:
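293A cells transiently lipofected with hGLP1R at 70% confluency. Seeded 4 h later at 5×10^4 cells/well and left overnight. Treated 4 h with DMSO or test compound at 0.5, 10, 20, 100, 200, 300, 500, 1000 and 2000 nM. Cells lysed and cAMP read by cAMP-Glo luminescence. EC50 from curve fitting; n = 3/group.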

Data set [7] can be described thus: Safety observation in BALB/c mice over 30 days of treatment. It is filed as in vivo. The conditions noted are these: 25 mg/kg.
The test system of another data set is PKA. As to the kind of experiment: PKA activity ELISA in hGLP1R transfected 293A cells. The class given is cell-based, human. The conditions noted are these: PK2 50 μM, 45 min, vs DMSO. The gist of the method:
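293A cells lipofected with hGLP1R-spark-GFP. After 48 h, seeded at 1.0×10^4 cells/well. Next day treated with test compound (50 μM) or DMSO for 45 min in serum-free medium. PKA activity read by an ELISA on immobilized PKA substrate, per the kit protocol.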

The nature of another data set: Solubility in DMSO. The class given is physicochemical.
[8] abbreviates: BALB/c mice, oral, single dose 25 mg/kg, plasma.
[9] abbreviates: male, BALB/c, mouse, plasma, po, 25 mg/kg.

T1 sequence (P43220 24-463): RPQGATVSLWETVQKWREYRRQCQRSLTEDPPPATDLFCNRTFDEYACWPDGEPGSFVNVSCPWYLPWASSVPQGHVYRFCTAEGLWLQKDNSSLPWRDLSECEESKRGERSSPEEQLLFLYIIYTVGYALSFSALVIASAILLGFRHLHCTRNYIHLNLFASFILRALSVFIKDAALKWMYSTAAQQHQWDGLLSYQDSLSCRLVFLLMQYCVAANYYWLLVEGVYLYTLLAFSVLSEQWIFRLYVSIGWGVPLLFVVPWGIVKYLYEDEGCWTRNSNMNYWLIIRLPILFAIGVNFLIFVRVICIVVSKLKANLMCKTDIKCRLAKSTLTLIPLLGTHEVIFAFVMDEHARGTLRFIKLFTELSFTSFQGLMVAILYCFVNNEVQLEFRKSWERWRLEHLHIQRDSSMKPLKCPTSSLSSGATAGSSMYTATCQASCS

In the case of “6-((1-(4-methoxybenzyl)-1H-1,2,3-triazol-4-yl)methyl)-6H-indolo[2,3-b]quinoxaline [PK4]”, on hGLP1R [1], the GLP1R internalization entry was “rapidly internalized GLP1R receptors”.

As to `O=[N+]([O-])c1ccc(Cn2cc(Cn3c4ccccc4c4nc5ccccc5nc43)nn2)cc1` [PK2, 6-((1-(4-nitrobenzyl)-1H-1,2,3-triazol-4-yl)methyl)-6H-indolo[2,3-b]quinoxaline], the “Increase in insulin secretion” value in the data set on INS-1 cells worked out at 1.45 fold. Besides, the TXNIP protein expression entry in the data set with TXNIP is “downregulates TXNIP”. Besides, the “Recovery of serum insulin levels” value in data set [2] (PK2-treated groups, 25 mg/kg oral, end of study, vs STZ group) is recorded as “up to 6 fold”. Also, the “Enhancement of β-cell proliferation (Ki67)” value in data set [2] (PK2 groups, Ki67 in insulin-positive islet cells) is recorded as 1.7 fold. In addition, in [2] (PK2 groups, at termination of the study), the Pancreas weight entry was “protection in pancreas weight”. Also, in [2] (STZ mice, PK2 25 mg/kg oral, compared to STZ only), the Body weight result is “increased body weight”. In addition, in [2] (both PK2 groups compared to STZ group), the “Reduction of number of TUNEL-positive cells in pancreatic islets” value was determined as 3 fold. Further, the “Preservation of β-cell mass” value in [2] (pre-PK2 and post-PK2 groups compared to STZ, insulin immunohistochemistry) was 4 fold. The “Islets area (H&E)” value in data set [2] (pre-PK2 and post-PK2 groups vs STZ group) is on record as “significantly bigger islets area”. Further, the “Reduction of plasma glucose levels” value in data set [2] (pre-PK2 and post-PK2 groups, 25 mg/kg oral, compared to STZ only) stood at 1.4 fold. Further, in [3], the “Tissue distribution: brain” value is listed as “A small amount of PK2 was detectable”; the “Tissue distribution: heart, lungs, and spleen” value is on record as “no traces”; the “Tissue distribution: liver, kidney, and pancreas” value was “distributed highly”. The “Plasma clearance (CL)” value in [4] (BALB/c mice, oral, single dose 25 mg/kg) was found to be 7.79 L/h. Besides, in [4] (setting [8]), the “AUMC (0-t)” value is recorded as 13,601.58 ng h/ml, the Area of last came out at 320.1451 ng·h/mL, the “Cl (Clearance)” value is 7.7875 L/h and the “K (Eliminatory rate constant)” value was 0.2003 h⁻¹. The “VD (Apparent volume of distribution)” value in data set [4] (BALB/c mice, oral, single dose 25 mg/kg, plasma, 25 mg/kg) is 38.88 L and 38.882 L. In [4] (setting [9]), the exposure AUC(0-t) was found to be 3210 ng·h/mL, the peak level (Cmax) was 787 ng/mL and the Tmax is 1 h. In [4] (male, BALB/c, mouse, plasma, po, 25 mg/kg, t1/2 (Elimination half life), BALB/c mice, single dose 25 mg/kg), this molecule showed a half-life of 4.8 h. In addition, in the data set with TXNIP promoter, the TXNIP promoter activity result was “attenuates TXNIP promoter activity”. For the same molecule, in data set [5], the “Increase in CREB phosphorylation at Ser133” value is 1.7 fold. The pEC50 at hGLP1R [6] is 7.36. The “Abnormal behavior or acute toxicity” value in [7] is reported as “no abnormal behavior or acute toxicity was observed”. Besides, in the data set with PKA, the “Increment in PKA activity” value was 1.6 fold. The same molecule gave a solubility in the data set “Solubility in DMSO” of 10000 µg/mL (≈ 23 mM). Also, the GLP1R internalization result on hGLP1R [1] is on record as “rapidly internalized GLP1R receptors”.

On to `Cc1ccc(Cn2cc(Cn3c4ccccc4c4nc5ccccc5nc43)nn2)cc1` [PK3, 6-((1-(4-methylbenzyl)-1H-1,2,3-triazol-4-yl)methyl)-6H-indolo[2,3-b]quinoxaline], for which, at hGLP1R [1], the GLP1R internalization entry was “rapidly internalized GLP1R receptors”.

As for “Exendin (9–39) [Ex-9, reference compound]”, on hGLP1R [1] (Ex-9 300 nM for 15 min, then PK2 50 μM for 1 h, HepG2 cells), the “Effect of antagonist on PK2-mediated GLP1R internalization” value is “blocking PK2-mediated GLP1R internalization”.
